V-ATPase pHluor: yeast V-ATPase proton transport regulation by pHLuorin; S. cerevisiae, pHLuorin cytosolic pH fluorescence; AID 504577; hit rate 0.37% among 350,000; response, % at 10 µM; in the data active = response mostly above about 7.3%, no sharp cut-off; inactive = mostly below about 5.4%; also: actives read high
ADAM17 inh: ADAM17 inhibition, QFRET primary screen. hit rate 0.83% among 370,000. recombinant ADAM17, EDANS/DABCYL FRET peptide cleavage. inhibition, % at 6.95 µM;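 active = inhibition above the mean of compounds lying between control limits plus 3 SD, set per campaign, cut at about 8.5% in these data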;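 also: 0% = DMSO-only wells as the low control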
ADAM10 inh: inhibitors of human ADAM10. O14672. recombinant ADAM10, EDANS/DABCYL FRET peptide cleavage, 3 h. inhibition, % at 7 µM. hit rate 0.62% among 370,000. AID 720582;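 active = inhibition above a per-campaign cutoff equal to the mean of compounds falling between control-based bounds plus 3 SD, cut at about 20% in these data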;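 also: 0% = DMSO wells while the 100% control is not disclosed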
Target sequence (O14672 214-748 limits assumed): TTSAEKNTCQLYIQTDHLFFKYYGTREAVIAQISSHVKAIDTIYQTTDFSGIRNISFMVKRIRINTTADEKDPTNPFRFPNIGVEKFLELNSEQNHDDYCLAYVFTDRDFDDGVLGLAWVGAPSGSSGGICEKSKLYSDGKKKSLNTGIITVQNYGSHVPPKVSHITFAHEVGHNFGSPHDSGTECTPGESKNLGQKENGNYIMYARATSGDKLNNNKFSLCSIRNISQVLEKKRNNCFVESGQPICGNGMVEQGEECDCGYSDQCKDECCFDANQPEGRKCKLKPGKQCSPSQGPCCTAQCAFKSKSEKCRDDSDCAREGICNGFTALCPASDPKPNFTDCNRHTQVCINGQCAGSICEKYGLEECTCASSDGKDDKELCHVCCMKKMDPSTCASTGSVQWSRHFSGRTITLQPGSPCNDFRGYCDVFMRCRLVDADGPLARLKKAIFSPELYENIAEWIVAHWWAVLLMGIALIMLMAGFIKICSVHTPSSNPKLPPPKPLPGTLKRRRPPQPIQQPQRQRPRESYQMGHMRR
Lipid droplet: hepatic lipid droplet formation modulation. AML12 mouse hepatocytes, oleate lipid droplets, BODIPY imaging. hit rate 0.4% among 240,000. inhibition, % at 6.5 µM;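 active = lipid droplet intensity inhibited by at least 50%, with more than 500 cells counted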
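Test system: AML12 mouse liver cells; schedule: overnight exposure; technique: high-content imaging of BODIPY-stained droplets and DAPI nuclei; read-out: % inhibition of corrected integrated BODIPY droplet signal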
MPTP inh: inhibitors of mitochondrial permeability transition pore; isolated mouse mitochondria, Ca2+ swelling absorbance, 30 min; inhibition, % at 10 µM; hit rate 1.4% among 360,000; AID 602449;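 active = inhibition of 50% or more, scaled per plate between neutral and stimulator controls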;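 also: 0% = DMSO wells given calcium and 100% = 1 mM EGTA wells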
aDG glyco up: increases alpha dystroglycan glycosylation; Pro5-aDG cells, alpha-DG glycosylation AlphaScreen (IIH6); 0% Pro5, 100% B10-LARGE cell signal; hit rate 0.22% among 360,000; activation, % at 10 µM;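 active = activation of at least 8% versus controls, or a plate z-score of at least 8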;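 also: Pro5 are CHO cells carrying HIG-tagged alpha-DG that lacks glycosylation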
VATPase regulator: modulates yeast V-ATPase proton transport; response, % at 10 µM; S. cerevisiae pHLuorin cytosolic pH; AID 602197; shares compounds with V-ATPase pHluor; hit rate 2% among 980; in the data active = response above about 24%;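 also: plate controls were vehicle wells for no effect and positive control wells for full effect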
An asterisk follows results filed as active; . = no result given. The list is not random: actives were taken first. Their share in the collection is about 3.1%.

SMILES	V-ATPase pHluor	ADAM17 inh	ADAM10 inh	Lipid droplet	MPTP inh	aDG glyco up	VATPase regulator
C=CCN1C(=O)[C@@H](CC(=O)NCCCOCCCC)[C@]2(C(=O)OC)CCCCC=C12	.	-4	4	.	.	.	.
CC1(C)CC(=O)C=C(Nc2ccccc2NC(=O)c2cc(Cl)ccc2F)C1	.	2	1	.	.	.	.
COc1ccc(Cl)cc1S(=O)(=O)N1CCCC(C(=O)N2CCOCC2)C1 (stereo unspecified)	9.5*	2	8	.	0	0	3
O=S1(=O)c2ccc(Br)cc2OC[C@H](Cc2ccccc2)N1Cc1cn(Cc2ccc(Br)cc2)nn1	.	3	-3	.	.	.	.
Cc1ccc(S(=O)(=O)O/N=C2\CCCc3ccccc32)cc1	12*	-3	-2	10	0	0	-2
CCc1noc(C)c1C(=O)N1CCN(S(=O)(=O)c2cccs2)CC1	7.1*	-2	-3	.	-1	0	1
O=C(NCC1CC1)C1(C(F)(F)F)CC(CCc2ccccc2)CCCO1 (stereo unspecified)	10*	3	4	.	0	0	0
O=C(O)CCC(=O)NCC(=O)c1ccc(F)cc1	9	-2	1	-27	1	0	-1
CC(C)(C)OC(=O)NCCCCCNC(=O)c1nc[nH]c1C(=O)NCCCCCNC(=O)OC(C)(C)C	-4	2	14	.	2	0	.
O=C1CCC/C(=N\NC(=O)c2ccc(NS(=O)(=O)c3ccc(Br)cc3)cc2)C1	14*	-17	-59	0	2	0	-2
FC(F)(F)c1cccc(Oc2nc(-c3ccccc3)nnc2C(F)(F)F)c1	1	-3	-1	.	1	0	.
CCCCOCCCNC(=O)C[C@H]1C[C@@]2(C(=O)OC)C(=C[C@H](C(C)C)O[C@@H]2C2CC2)N(CCC2=CCCCC2)C1=O	.	1	1	.	.	.	.
O=C(NCC(c1ccco1)N1CCCC1)c1sc2cc(F)ccc2c1Cl (stereo unspecified)	8.6*	1	5	.	0	0	3
COc1ccc(-c2nnn3c2Cn2c4ccccc4c(=O)n2[C@@H](C(C)C)C3)cc1	.	-35	-139	.	.	.	.
COC(=O)C[C@H]1CC[C@@H]2[C@@H](COc3ccc(NC(=O)C4CCCCC4)cc3C(=O)N2C)O1	.	0	-3	.	.	.	.
O=C(N/C(=C\c1ccc(Br)cc1)C(=O)N1CCOCC1)c1ccco1	14*	1	-3	.	2	0	-3
CN(C(=O)c1ccccc1)C1c2c(ccc3ccccc23)OCC1CO (stereo unspecified)	-2	0	3	-12	-1	0	.
CNCc1cc(Cl)cc(OC)c1OC(C)C	7.7*	-2	7	-23	-2	2	-2
CC(C)(C)C(=O)Nc1sc2c(c1C#N)CCC2	-2	2	3	2	1	0	.
C[C@H]1[C@@H](NC(=O)C2CCOC2)CC[C@@]23CCCN2C(=O)CCC[C@@H]13 (stereo partly specified)	.	3	8	.	.	.	.
CCOC(=O)CCC(=O)NCc1ccc2[nH]c(C)cc2c1	2	-10	-26	-10	2	0	.
O=C(COc1ccccc1)Nc1nc(-c2ccc(S(=O)(=O)N3CCOCC3)cc2)cs1	-3	3	10	.	-2	0	.
O=C(NC1CCCCC1)Sc1ccc(Cl)cc1	8.0*	1	3	0	6	0	8
CC(C)(C)c1ccc(-c2nnc3n2N=C(c2ccc4ccccc4c2)CS3)cc1	.	-3	-7	.	.	.	.
O=c1cc(CO)oc(C(Nc2ccccn2)c2ccccc2F)c1O (stereo unspecified)	-3	6	-13	.	-2	0	.
SMILES	V-ATPase pHluor	ADAM17 inh	ADAM10 inh	Lipid droplet	MPTP inh	aDG glyco up	VATPase regulator
COc1ccc(C(C)NC(=S)NCc2ccc(F)cc2)cc1OC (stereo unspecified)	1	-4	5	25	1	0	.
N#C/C(=C\c1ccco1)C(=O)Nc1ccc(S(N)(=O)=O)cc1	8.6*	-5	-2	9	2	0	-7
C[C@@H]1C=C[C@](Cc2ccccc2)(C(=O)NCC2CC2)N1C(=O)c1ccccc1	11*	-3	-4	-32	-3	0	0
COc1cc(NC(=S)NC(=O)c2ccccc2F)ccc1NC(=O)c1ccco1	54*	-3	-5	-10	1	0	2
O=C(O)C1CCC1C(=O)Nc1nc(-c2ccc(Cl)s2)cs1 (stereo unspecified)	12*	-2	6	14	2	0	0
CC(C)N(C(=O)CSc1nnnn1C1CCCC1)C(C)C	8.1*	3	-1	.	-1	0	-2
O=C(O)CNC(=O)C(c1ccccc1)c1ccccc1	11*	0	3	21	1	0	0
CN(CC(=O)Nc1ccccc1Br)C(=O)c1cc([N+](=O)[O-])ccc1N1CCOCC1	7.0*	2	6	.	-2	0	-1
O=C(CCc1nc(-c2ccccc2F)no1)NCCc1cccc(F)c1	.	2	-9	.	.	.	.
Cc1ccc(CN[C@@H]2CC[C@@]34CCCN3C(=O)CCC[C@H]4C2)o1	.	-3	0	.	.	.	.
COC(=O)c1cc(C)oc1C	.	-5	-4	.	.	.	.
O=C(CCCC(=O)c1ccc(F)cc1)c1ccc(F)cc1	8	2	8	.	-1	0	1
CC(=O)c1cccc(S(=O)(=O)N2CCN(c3ccccc3F)CC2)c1	12*	4	11	1	1	0	-1
CCn1cc(Br)c(C(=O)Nc2nccs2)n1	10*	2	-1	4	1	0	0
C/C(=N\NC(=O)c1ccc(Cl)cc1)c1ccc(Br)s1	-4	-2	-10	.	0	0	.
OCCCn1c(-c2ccccc2)csc1=Nc1ccccc1	8.0*	3	-3	12	-2	0	2
O=C(/C=C/c1cccc([N+](=O)[O-])c1)OCC(=O)N1CCN(C(=O)c2ccco2)CC1	12*	-9	-10	.	0	0	3
N=C1c2ccccc2CN1NC(=O)COc1ccc(Cl)cc1	11*	0	-1	10	-3	0	1
CC/C(C)=N\NC(=O)CNC(=O)c1ccc(Cl)cc1Cl	12*	0	-12	0	-1	0	2
Cc1ccc(C(=O)Nc2ccc(N3CCCCC3)cc2)cc1	9.9*	-3	-8	.	1	0	3
O=C(COC(=O)CCC(=O)c1ccc(F)cc1)NCCc1ccccc1	1	-2	-8	.	-1	0	-6
Cc1ccc(C(=O)Nc2cccc(C(=O)O)c2)cc1S(=O)(=O)N1CCOCC1	5	-4	-5	-3	-1	0	.
O=C1CC(=O)C(n2cncn2)C(c2ccc(Cl)cc2)C1 (stereo unspecified)	7.5*	0	7	19	-2	0	2
